The results in this text go back to ChEMBL document CHEMBL5705901, “Exploiting selective BCL-2 family inhibitors to dissect cell survival dependencies and define improved strategies for cancer therapy” (Sci Transl Med, 2015).

Activity calls are given as the source filed them. The rule behind the calls is not given here. Where only a bound is given, the exact number is not on record here.

In assay [1] the test system is HEL. Briefly: Antiproliferative activity against human HEL harboring JAK2 V617F mutant assessed as reduction in cell viability incubated for 48 hrs by CellTiter-Glo cell vaibility assay. It is filed as functional, cell-based. The method in brief: (§1)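 Tumour cell lines (SCLC panel and AML panel) exposed to increasing concentrations for 48 hours, then cell viability measured. Cell-killing EC50 taken from the concentration-response.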
In general terms: In ATP-based viability assays light output follows the ATP content of the culture.

In assay [2] the test system is Kasumi 1. Briefly: Antiproliferative activity against human Kasumi 1 assessed as reduction in cell viability incubated for 48 hrs by CellTiter-Glo cell vaibility assay. Type of assay: functional, cell-based. The note with it: Kasumi 1, 48 h. The method in brief: as §1
For assay [3], the system named is MDA-MB-175-VII. Briefly: Induction of apoptosis in human MDA-MB-175-VII cells assessed as accumulation of cells with sub-G0-G1 DNA content at 1 uM incubated for 48 hrs in presence of docetaxel by flow cytometric analysis. Type of assay: functional, cell-based. (A flow cytometer gives signals particle by particle.)
Assay [4] concerns OCI-AML-5. Briefly: Antiproliferative activity against human OCI-AML5 assessed as reduction in cell viability incubated for 48 hrs by CellTiter-Glo cell vaibility assay. It is filed as functional, cell-based. The note with it: OCI-AML-5, 48 h. The method in brief: as §1
Assay [5] is described as follows: Antiproliferative activity against human NCI-H847 assessed as reduction in cell viability incubated for 48 hrs by CellTiter-Glo cell vaibility assay. Type of assay: functional, cell-based. The note with it: NCI-H847, 48 h. The method in brief: as §1
In assay [6] the test system is MV4-11. The assay can be described thus: Antiproliferative activity against human MV4-11 assessed as reduction in cell viability incubated for 48 hrs by CellTiter-Glo cell vaibility assay. Type of assay: functional, cell-based. The note with it: MV4-11, 48 h. The method in brief:
as §1

Assay [7] relates to SK-BR-3. Briefly: Induction of apoptosis in human SK-BR-3 cells assessed as accumulation of cells with sub-G0-G1 DNA content at 1 uM incubated for 48 hrs in presence of docetaxel by flow cytometric analysis. It is filed as functional, cell-based.
Assay [8] concerns EOL1. Briefly: Antiproliferative activity against human EOL1 assessed as reduction in cell viability incubated for 48 hrs by CellTiter-Glo cell vaibility assay. Particulars: EOL1, 48 h. It is filed as functional, cell-based. The method in brief: as §1
For assay [9], the system named is NCI-H446. The assay can be described thus: Antiproliferative activity against human NCI-H446 assessed as reduction in cell viability incubated for 48 hrs by CellTiter-Glo cell vaibility assay. It is filed as functional, cell-based. The note with it: NCI-H446, 48 h. The method in brief: as §1
The subject of assay [10] is ZR-75-1. Briefly: Induction of apoptosis in human ZR-75-1 cells assessed as increase in caspase cleavage incubated for 48 hrs in presence of docetaxel by immunoblot analysis. It is filed as functional, cell-based. A general note: Immunoblotting shows a protein as a band on a membrane.
Assay [11] has as its system HCC1428. Briefly: Induction of apoptosis in human HCC1428 cells assessed as accumulation of cells with sub-G0-G1 DNA content at 1 uM incubated for 48 hrs in presence of docetaxel by flow cytometric analysis. Type of assay: functional, cell-based.
In assay [12] the test system is NCI-H345. The assay can be described thus: Antiproliferative activity against human NCI-H345 assessed as reduction in cell viability incubated for 48 hrs by CellTiter-Glo cell vaibility assay. It is filed as functional, cell-based. Particulars: NCI-H345, 48 h. The method in brief: as §1
The subject of assay [13] is NOMO-1. The assay can be described thus: Antiproliferative activity against human NOMO-1 assessed as reduction in cell viability incubated for 48 hrs by CellTiter-Glo cell vaibility assay. Type of assay: functional, cell-based. The note with it: NOMO-1, 48 h. The method in brief: as §1
Assay [14] has as its system MOLM-13. Briefly: Antiproliferative activity against human MOLM-13 assessed as reduction in cell viability incubated for 48 hrs by CellTiter-Glo cell vaibility assay. Type of assay: functional, cell-based. The note with it: MOLM-13, 48 h. The method in brief: as §1
Assay [15] in a line: Antiproliferative activity against human UKE-1 harboring JAK2 V617F mutant assessed as reduction in cell viability incubated for 48 hrs by CellTiter-Glo cell vaibility assay. Type of assay: functional, cell-based. The note with it: UKE1, 48 h. The method in brief: as §1
The subject of assay [16] is GDM-1. Briefly: Antiproliferative activity against human GDM-1 assessed as reduction in cell viability incubated for 48 hrs by CellTiter-Glo cell vaibility assay. Type of assay: functional, cell-based. Particulars: GDM-1, 48 h. The method in brief:
as §1

The subject of assay [17] is MDA-MB-361. The assay can be described thus: Induction of apoptosis in human MDA-MB-361 cells assessed as accumulation of cells with sub-G0-G1 DNA content at 1 uM incubated for 48 hrs in presence of docetaxel by flow cytometric analysis. Type of assay: functional, cell-based.
For assay [18], the system named is NCI-H1299. Briefly: Synergistic antiproliferative activity against human NCI-H1299 cells assessed as reduction in cell viability by measuring bliss sum score incubated for 72 hrs in presence of docetaxel by CellTiter-Glo cell vaibility assay. Type of assay: functional.
In assay [19] the test system is LXFL 529. Briefly: Synergistic antiproliferative activity against human LXFL 529 cells assessed as reduction in cell viability by measuring bliss sum score incubated for 72 hrs in presence of docetaxel by CellTiter-Glo cell vaibility assay. It is filed as functional.
In assay [20] the test system is NCI-H23. The assay can be described thus: Synergistic antiproliferative activity against human NCI-H23 cells assessed as reduction in cell viability by measuring bliss sum score incubated for 72 hrs in presence of docetaxel by CellTiter-Glo cell vaibility assay. It is filed as functional.
The test system of assay [21] is Hs-578T. The assay can be described thus: Synergistic antiproliferative activity against human Hs-578T cells assessed as reduction in cell viability by measuring bliss sum score incubated for 72 hrs in presence of docetaxel by CellTiter-Glo cell vaibility assay. It is filed as functional.
Assay [22] has as its system MDA-MB-231. Briefly: Synergistic antiproliferative activity against LC3 positive human MDA-MB-231 cells assessed as reduction in cell viability by measuring bliss sum score incubated for 72 hrs in presence of docetaxel by CellTiter-Glo cell vaibility assay. Type of assay: functional.
Assay [23] concerns HCC38. The assay can be described thus: Synergistic antiproliferative activity against human HCC38 cells assessed as reduction in cell viability by measuring bliss sum score incubated for 72 hrs in presence of docetaxel by CellTiter-Glo cell vaibility assay. It is filed as functional.
Assay [24] has as its system EBC-1. Briefly: Synergistic antitumor activity against human EBC-1 cells xenografted in po dosed SCID-bg mouse assessed as tumor growth delay in presence of docetaxel relative to control. Type of assay: functional. The method in brief: (§2)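 Xenografts dosed with oral inhibitor plus intravenous docetaxel. TGImax = 100(1 − Tv/Cv), from mean treated and control tumor volumes; TGD = 100(T/C − 1), from median times to reach 1 cm3. Group size 5 mice (NCI-H747, A549-FP3, EBC-1, OVCAR-5), 8 (NCI-H358), 10 (NCI-H1650).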

For assay [25], the system named is MOLT-4. The assay can be described thus: Induction of apoptosis in human MOLT-4 cells assessed as caspase-3/7 activation at 1 to 667 nM incubated for 4 hrs. Type of assay: functional, cell-based. Particulars: dose 1-667 nM. The method in brief:
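Molt-4 cells were incubated with increasing concentrations for 4 h, and caspase-3/7 activation was measured. Values are the mean of triplicate experiments ± SD.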

Assay [26] concerns NCI-H196. The assay can be described thus: Synergistic antiproliferative activity against 5 times passaged human NCI-H1963 cells xenografted in mouse assessed as reduction in tumor volume at 25 mg/kg, po co-administered with venetoclax twice a day for 14 days. Type of assay: functional, organism-based. Particulars: time 14.0 day.
The subject of assay [27] is OVCAR-5. Briefly: Synergistic antitumor activity against human OVCAR-5 cells xenografted in po dosed SCID mouse assessed as tumor growth delay in presence of docetaxel relative to control. It is filed as functional. The method in brief:
as §2

Assay [28] concerns NCI-H1650. Briefly: Antitumor activity against human NCI-H1650 cells xenografted in SCID-bg mouse assessed as maximum tumor growth inhibition at 25 mg/kg, po administered daily for 14 days relative to control. Type of assay: functional. Particulars: NCI-H1650, 336 h, time 14 day, read-out: TGI. The method in brief: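 NCI-H1650 NSCLC xenografts, ten mice per group. Arms: vehicle; docetaxel iv once at 7.5 mg/kg; oral agent daily for 14 days at 25 mg/kg; and the two combined. TGImax = 100(1 − Tv/Cv) from mean volumes. TGD = 100(T/C − 1) from median times to reach 1 cm3.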

Regarding `CC1(C)CCC(c2ccc(Cl)cc2)=C(CN2CCN(c3ccc(C(=O)NS(=O)(=O)c4ccc(N[C@H](CCN5CCOCC5)CSc5ccccc5)c(S(=O)(=O)C(F)(F)F)c4)cc3)CC2)C1` [NAVITOCLAX], the EC50 – broadly, the midpoint of the concentration-response curve – in [1] is 70 nM; in [2] it was 30 nM; in [4], 180 nM; in [5], 140 nM; in [6] it was 40 nM; in assay [8], 11 nM. Also, the EC50 is 850 nM in assay [9]; 300 nM in assay [12]; over 5000 nM in [13]; 30 nM in assay [14]; 50 nM in assay [15]; 11 nM in [16]. Moreover, the outcome in assay [3], in [7], in [10], in assay [11] and in assay [17] was Active.

`CN(C)CC#Cc1ccc(OCCCc2sc(N3CCc4cccc(C(=O)Nc5nc6ccccc6s5)c4C3)nc2C(=O)O)c(F)c1` [A-1155463]: the EC50 was 120 nM in assay [1]; 11 nM in [2]; over 5000 nM in assay [4]; 3 nM in assay [5]; over 5000 nM in assay [6]; 2250 nM in assay [8]. Besides, the concentration for a half-maximal effect (EC50) was 200 nM in assay [9]; over 10000 nM in assay [12]; over 5000 nM in assay [13]; over 5000 nM in [14]; 490 nM in assay [15]; 1170 nM in [16]. Besides, the Activity_index is 302 in assay [18]; 734 in assay [19]; 97 in [20]; 62 in assay [21]; 305 in assay [22]; 42 in assay [23].

As to `Cc1c(-c2ccc(N3CCc4cccc(C(=O)Nc5nc6ccccc6s5)c4C3)nc2C(=O)O)cnn1CC12CC3CC(CC(C3)C1)C2`, the Activity is reported as 94% in [24] and 85% in [27]. In addition, the result in assay [25] and in [26] was Active. For the same compound, in assay [28], the inhibition in vivo at 25 mg/kg is 48%.
